The record followed here is ChEMBL document CHEMBL1759951, “Furostanol saponins from the rhizomes of Dioscorea japonica and their effects on NGF induction” (Bioorg Med Chem Lett, 2011).

Series [1] relates to C6. The experiment in a line: Induction of NGF production in rat C6 cells at 20 uM after 24 hrs by ELISA relative to untreated control. The class given is functional. A digest of the protocol: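 C6 glioma cells treated at 20 μM for 24 h; NGF released into C6-conditioned medium quantified by ELISA, reported as percentage of untreated control. Means ± SD from three independent experiments run in triplicate; Student's t-test versus control, p < 0.05.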

Series [2] is described as follows: Cytotoxicity against rat C6 cells assessed as viable cells at 20 uM after 24 hrs by MTT assay. It is filed as cell-based. Particulars: read-out: Activity. A digest of the protocol: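 C6 rat glioma cells exposed to test agent at 20 μM for 24 h; viability read by MTT and expressed as percentage of untreated control. Means ± SD of three independent experiments, each in triplicate; significance versus control by Student's t-test (p < 0.05).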
For orientation: Formazan colour is commonly taken as a measure of viable cells.

As to `CC1=CC(=O)CC(C)(C)[C@@]1(O)/C=C/[C@@H](C)O` [BLUMENOL A], the Activity in series [1] is listed as 122.2%. Besides, the viability at 24 h, 20 µM in series [2] turned out to be 101%.

`CCCCO[C@]1(CO)O[C@H](CO)[C@@H](O)[C@@H]1O` gave an Activity in series [1] of 117.5%. Also, the viability at 24 h, 20 µM in series [2] stood at 102%.

Consider `CC[C@H](CC[C@@H](C)[C@H]1CC[C@H]2[C@@H]3CC=C4C[C@@H](O)CC[C@]4(C)[C@H]3CC[C@]12C)C(C)C` [BETA-SITOSTEROL], for which the Activity in series [1] is 106.1%. Besides, the viability at 24 h, 20 µM in series [2] came out at 104%.

Compound `CC(=O)CCc1ccc(O)cc1` [RASPBERRYKETONE] displayed an Activity in series [1] of 106.8%. Further, the viability at 24 h, 20 µM in series [2] was determined as 101%.

With `C[C@H](CC[C@@]1(O)O[C@H]2C[C@H]3[C@@H]4CC=C5C[C@@H](O[C@@H]6O[C@H](CO)[C@@H](O[C@@H]7OC[C@H](O)[C@H](O)[C@H]7O)[C@H](O)[C@H]6O[C@@H]6O[C@@H](C)[C@H](O)[C@@H](O)[C@H]6O)CC[C@]5(C)[C@H]4CC[C@]3(C)[C@H]2[C@@H]1C)CO[C@@H]1O[C@H](CO)[C@@H](O)[C@H](O)[C@H]1O` [COREAJAPONINS A], in series [1], the Activity is reported as 107.2%. Besides, the viability at 24 h, 20 µM in series [2] turned out to be 106%.

The compound `CO[C@]1(CC[C@@H](C)CO[C@@H]2O[C@H](CO)[C@@H](O)[C@H](O)[C@H]2O)O[C@H]2C[C@H]3[C@@H]4CC=C5C[C@@H](O[C@@H]6O[C@H](CO)[C@@H](O[C@@H]7OC[C@H](O)[C@H](O)[C@H]7O)[C@H](O)[C@H]6O[C@@H]6O[C@@H](C)[C@H](O)[C@@H](O)[C@H]6O)CC[C@]5(C)[C@H]4CC[C@]3(C)[C@H]2[C@@H]1C` [COREAJAPONINS B] displayed an Activity in series [1] of 132.9%. In addition, in series [2], the viability at 24 h, 20 µM amounted to 98%.

As for `COc1cc(O)cc(CCc2ccccc2OC)c1` [STILBOSTEMINN], the Activity in series [1] is 104.6%. In addition, in series [2], the viability at 24 h, 20 µM is 104%.

As to `NC(=O)NC1NC(=O)NC1=O` (centres undefined) [ALLANTOIN], the Activity in series [1] is 102.4%. The viability at 24 h, 20 µM in series [2] was found to be 100%.

With `COc1cc(CC[C@@H](O)C[C@@H](O)CCc2ccc(O)c(OC)c2)ccc1O`, the Activity in series [1] is reported as 120.7%. The viability at 24 h, 20 µM in series [2] worked out at 102%.

As to `COCC(=O)c1ccc(O)cc1`, in series [1], the Activity is 105.6%. For the same compound, the viability at 24 h, 20 µM in series [2] is 99.8%.

For the compound `Oc1cc(O)cc(CCc2ccccc2)c1` [DIHYDROPINOSYLVIN], the Activity in series [1] came to 117%. The viability at 24 h, 20 µM in series [2] is 105%.

Consider `COc1cc(O)cc(CCc2ccccc2O)c1` [BATATASIN IV], for which the Activity in series [1] is recorded as 106.1%. In addition, the viability at 24 h, 20 µM in series [2] worked out at 95%.
